Measured values as given in paper PMC10688270 (Neurochemical research, 2019).
Entries after “also recorded” stand apart in the source; their conditions may differ. Read-outs that look alike come from different tables or passages of the source. Blank lines part the entries; values can stand above or below the compound they belong to.

Tests used:
[1] = biological target: T1, SXc− (Homo sapiens, UniProt Q9UPY5); assay: Inhibition of SXc−-mediated uptake of 3H-L-Glu into SNB19 cells; format: cell-based; conditions: for fold less effective than SAS: comparison of inhibition of SXc− with SAS
T1 sequence (Q9UPY5 1-501): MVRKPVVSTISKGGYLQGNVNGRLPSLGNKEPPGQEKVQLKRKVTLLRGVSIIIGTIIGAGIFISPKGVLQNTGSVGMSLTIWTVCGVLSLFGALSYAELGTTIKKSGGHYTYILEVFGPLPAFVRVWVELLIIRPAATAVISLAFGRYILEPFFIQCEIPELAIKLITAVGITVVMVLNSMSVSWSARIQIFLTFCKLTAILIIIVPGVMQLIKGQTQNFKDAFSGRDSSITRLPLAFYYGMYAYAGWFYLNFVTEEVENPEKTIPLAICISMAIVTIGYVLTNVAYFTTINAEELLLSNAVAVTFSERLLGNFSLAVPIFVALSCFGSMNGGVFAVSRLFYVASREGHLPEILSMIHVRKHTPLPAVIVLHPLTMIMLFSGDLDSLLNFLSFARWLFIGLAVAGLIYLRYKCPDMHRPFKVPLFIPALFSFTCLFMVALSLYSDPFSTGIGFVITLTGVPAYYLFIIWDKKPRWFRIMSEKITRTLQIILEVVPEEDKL
T1 sequence (P08195 1-529 partner): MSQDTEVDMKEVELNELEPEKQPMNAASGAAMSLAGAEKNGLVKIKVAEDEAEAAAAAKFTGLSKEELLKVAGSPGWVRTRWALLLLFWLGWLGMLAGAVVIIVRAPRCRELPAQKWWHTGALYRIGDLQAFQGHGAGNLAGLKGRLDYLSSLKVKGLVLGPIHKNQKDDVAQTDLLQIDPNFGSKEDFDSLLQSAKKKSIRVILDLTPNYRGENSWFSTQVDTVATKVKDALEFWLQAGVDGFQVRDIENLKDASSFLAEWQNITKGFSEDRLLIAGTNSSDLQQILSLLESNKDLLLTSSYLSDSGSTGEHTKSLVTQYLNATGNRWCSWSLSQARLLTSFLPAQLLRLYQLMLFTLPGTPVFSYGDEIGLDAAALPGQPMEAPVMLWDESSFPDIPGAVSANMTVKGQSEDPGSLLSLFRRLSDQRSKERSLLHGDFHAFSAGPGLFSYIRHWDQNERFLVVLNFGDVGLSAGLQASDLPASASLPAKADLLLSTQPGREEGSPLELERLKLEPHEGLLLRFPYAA
Procedure, shortened: (§1)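 Human SNB19 glioma cells were grown in DMEM/F-12 (pH 7.4) with 10% fetal calf serum at 37°C and 5% CO2. They were seeded at 3×10^4 cells/well and used after 3 days at 80–90% confluence. Cells were pre-incubated 5 min at 30°C in Na+-free (choline-Cl) HEPES-buffered Hank's salt solution, pH 7.4. Test compound was added simultaneously with 3H-L-Glu for 5 min at 30°C. Uptake was read by scintillation counting, normalised to BCA protein, and corrected by subtracting 4°C accumulation. Duplicate wells per experiment; n ≥ 3 experiments.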

[2] = biological target: T1, SXc−; assay: Kinetic analysis; format: cell-based; conditions: for Inhibitory Mechanism: V vs [S] and Lineweaver-Burk plots, SNB19 cells
Procedure, shortened: as §1

[3] = system: SXc−; conditions: previous work; cited from earlier work
[4] = read-out: IC50 for the inhibition of SXc−-mediated uptake of 3H-L-Glu into SNB19 cells, Mean ± SEM (n ≥ 3), single concentration of L-Glu (100 μM), Na+-free buffer, 5 min, 30°C

Compound: O=S(=O)(O)c1cc2cc(S(=O)(=O)O)c(O)cc2cc1O [3,6-dihydroxy-2,7-naphthylene-disulfonate]
IC50 [1, 4]: > 500 µM

Compound: Nc1cc(S(=O)(=O)O)cc2cc(S(=O)(=O)O)cc(O)c12 [4-Amino-5-OH-2,7-naphthylene-disulfonate]
inhibitory activity at SXc− (in words) ([1]; 3H-L-Glu uptake into SNB19 cells): inactive | IC50 [1, 4]: > 500 µM

Compound: Nc1ccc(N=Nc2ccc(-c3ccc(N=Nc4ccc(N)c5ccc(S(=O)(=O)O)cc45)cc3)cc2)c2cc(S(=O)(=O)O)ccc12 [AANS #6]
Inhibitory Mechanism [2]: Noncompetitive (Mixed) | Inhibitory Mechanism ([2]; listed as #6): mixed inhibition

Compound: Nc1c(N=Nc2ccc([N+](=O)[O-])cc2)c(S(=O)(=O)[O-])cc2cc(S(=O)(=O)[O-])c(N=Nc3ccccc3)c(O)c12.[Na+].[Na+] [Acid Black 1]
Inhibitory Mechanism [2]: Competitive | Inhibitory Mechanism ([2]; listed as Acid Black): competitive mechanism; also recorded: competitive inhibition

Compound: CC(=O)Nc1cc(S(=O)(=O)O)cc2cc(S(=O)(=O)O)c(N=Nc3ccccc3)c(O)c12 [Acid Red 1]
IC50 [1, 4]: 191 ± 8 µM

Compound: Nc1c(/N=N/c2ccc(-c3ccc(/N=N/c4cc(S(=O)(=O)O)c5ccccc5c4N)cc3)cc2)cc(S(=O)(=O)O)c2ccccc12 [Congo Red]
block of glutamate uptake by SXc− (in words) [3]: relatively poor blocker

Compound: Chrome Yellow
fold less effective than SAS [1]: about 5 fold | IC50 [1, 4]: 27 ± 4 µM

The next lines start with the values.

fold less effective than SAS [1]: about 5 fold | IC50 [1, 4]: 30 ± 7 µM
Compound: O=C(O)c1cc(N=Nc2cccc([N+](=O)[O-])c2)ccc1[O-].[Na+] [Alizarin Yellow GG]

IC50 [1, 4]: 130 ± 23 µM
Compound: O=[N+]([O-])c1ccc(N=Nc2c(S(=O)(=O)O)cc3cc(S(=O)(=O)O)cc(O)c3c2O)cc1 [Chromotrope 2B]

IC50 [1, 4]: 21 ± 5 µM
Compound: O=S(=O)(O)c1cc(O)c2c(O)c(N=Nc3ccccc3)c(S(=O)(=O)O)cc2c1 [Chromotrope 2R]

IC50 [1, 4]: 155 ± 11 µM
Compound: Nc1cc(S(=O)(=O)O)cc2cc(S(=O)(=O)O)c(N=Nc3cc([N+](=O)[O-])cc(Cl)c3O)c(O)c12 [Gallion]

IC50 [1, 4]: 38 ± 3 µM
Compound: O=C(O)c1cc(N=Nc2ccc([N+](=O)[O-])cc2)ccc1O [Mordant Orange 1]

IC50 [1, 4]: > 250 µM
Compound: COc1ccccc1N=Nc1c(S(=O)(=O)O)cc2cc(S(=O)(=O)O)cc(NC(C)=O)c2c1O [Pontacyl Carmine 2B]

IC50 [1]: > 250 µM
Compound: O=S(=O)(O)c1cc(O)c2c(O)c(/N=N/c3cccc4ccccc34)c(S(=O)(=O)O)cc2c1 [Pontacyl Violet 6R]

Ki [2]: 10.4 ± 1.3 µM | Inhibitory Mechanism [2]: Competitive | Inhibitory Mechanism ([2]; listed as SAS): competitive inhibition
Compound: O=C(O)c1cc(/N=N/c2ccc(S(=O)(=O)Nc3ccccn3)cc2)ccc1O [Sulfasalazine]
